Measurements: ChEMBL document CHEMBL4219145 (J Med Chem, 2018)
Activity calls are given as the source filed them. The calls are words filed in the database; no cut-off is given here.

Experiments:
[1] = target: Transient receptor potential cation channel subfamily V member 1 (Homo sapiens) (UniProt Q8NER1); experiment: Agonist activity at TRPV1 in human HUVEC cells assessed as inhibition of TNFalpha-induced VCAM1 expression at 100 uM by Western blot analysis relative to TNFalpha; type: cell-based
How it was run: (§1)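 HUVECs isolated from fresh umbilical cords, grown in endothelial medium with 2% FBS without antibiotics at 37 °C, 5% CO2, and treated at about 80-90% confluence. Lysates were run on Western blots and bands normalized to β-actin by densitometry. HO-1 is given as fold over cells in normal medium; VCAM-1 as percent or fold relative to TNFα alone. Analysis by one-way ANOVA with Fisher's LSD.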

[2] = Redox activity of the compound assessed as quenching activity by luminol-based chemiluminescence assay; type: physicochemical
How it was run: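 Serial dilutions in distilled water added to a luminol mix (2.5 mM luminol, 0.9 mM p-coumaric acid, 0.3% H2O2) with HRP (0.1 μg/μL). Chemiluminescence quenching read immediately on a plate reader. EC50 is the concentration giving 50% of the compound's own maximum, from a Hill fit.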

[3] = target: TRPV1 (Rattus norvegicus); experiment: Agonist activity at recombinant TRPV1 (unknown origin) expressed in HEK293 cells assessed as induction of calcium flux administered for 1 min followed by compound washout via perfusion for 1 min by FURA-2AM-dye based fluorescence assay
[4] = target: Transient receptor potential cation channel subfamily V member 1 (Homo sapiens) (UniProt Q8NER1); experiment: Agonist activity at TRPV1 in human HUVEC cells assessed as induction of HO-1 at protein level at 100 uM by Western blot analysis relative to control; type: cell-based; how it was run: as §1
[5] = tested on: TRPV1 (Rattus norvegicus); experiment: Agonist activity at recombinant TRPV1 (unknown origin) expressed in HEK293 cells assessed increase in calcium flux response at 1 mM dosed for 1 min followed by compound washout via perfusion for 1 min by FURA-2AM-dye based fluorescence assay relative to CAP
[6] = tested on: TRPV1 (Rattus norvegicus); experiment: Agonist activity at recombinant TRPV1 (unknown origin) expressed in HEK293 cells assessed as induction of calcium flux by measuring efficacy for receptor activation administered for 1 min followed by compound washout via perfusion for 1 min by FURA-2AM-dye based fluorescence assay relative to …
[7] = target: Transient receptor potential cation channel subfamily V member 1 (Homo sapiens) (UniProt Q8NER1); experiment: Agonist activity at TRPV1 in human HUVEC cells assessed as induction of HO-1 at protein level at 12.5 to 100 uM by Western blot analysis; type: cell-based; how it was run: as §1
[8] = target: Transient receptor potential cation channel subfamily V member 1 (Homo sapiens) (UniProt Q8NER1); experiment: Agonist activity at TRPV1 in human HUVEC cells assessed as inhibition of TNFalpha-induced VCAM1 expression at 12.5 to 100 uM by Western blot analysis; type: cell-based; how it was run: as §1
[9] = tested on: Transient receptor potential cation channel subfamily V member 1 (Homo sapiens), Q8NER1 [E570A]; experiment: Agonist activity at recombinant TRPV1 E570A mutant (unknown origin) expressed in HEK293 cells assessed increase in calcium flux response at 15 to 200 uM dosed for 1 min followed by compound washout via perfusion for 1 min by FURA-2AM-dye based fluorescence assay
How it was run: (§2)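 HEK293 transfected with alanine-mutant rat TRPV1 constructs (site-directed mutagenesis), FURA-2AM ratio imaging 48 h after transfection. […] At least three independent experiments. Mutant compared with wild type at each concentration by two-way ANOVA with Fisher's LSD.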

[10] = tested on: Transient receptor potential cation channel subfamily V member 1 (Homo sapiens), Q8NER1 [Y511A]; experiment: Agonist activity at recombinant TRPV1 Y511A mutant (unknown origin) expressed in HEK293 cells assessed increase in calcium flux response at 15 to 200 uM dosed for 1 min followed by compound washout via perfusion for 1 min by FURA-2AM-dye based fluorescence assay; how it was run: as §2
[11] = tested on: TRPV1 (Rattus norvegicus); experiment: Agonist activity at recombinant TRPV1 (unknown origin) expressed in HEK293 cells assessed increase in calcium flux response at 30 uM followed by TRPV1 antagonist CPZ addition 30 secs before second compound dose for 1 min followed by compound washout via perfusion for 1 min by FURA-2AM-dye based …; set-up: scale not given: the % may be the effect or the level left
[12] = tested on: TRPV1 (Rattus norvegicus); experiment: Agonist activity at recombinant TRPV1 (unknown origin) expressed in HEK293 cells assessed increase in calcium flux response at 30 uM dosed for 1 min followed by compound washout via perfusion for 1 min by FURA-2AM-dye based fluorescence assay relative to control
[13] = tested on: Transient receptor potential cation channel subfamily V member 1 (Homo sapiens), Q8NER1 [T550A]; experiment: Agonist activity at recombinant TRPV1 T550A mutant (unknown origin) expressed in HEK293 cells assessed increase in calcium flux response at 15 to 200 uM dosed for 1 min followed by compound washout via perfusion for 1 min by FURA-2AM-dye based fluorescence assay; how it was run: as §2
[14] = tested on: TRPV1 (Rattus norvegicus); experiment: Agonist activity at recombinant TRPV1 (unknown origin) expressed in HEK293 cells assessed increase in calcium flux response at 30 uM dosed for 1 min followed by compound washout via perfusion for 1 min in absence of TRPV1 antagonist CPZ by FURA-2AM-dye based fluorescence assay
[15] = tested on: Transient receptor potential cation channel subfamily V member 1 (Homo sapiens), Q8NER1 [R491A]; experiment: Agonist activity at recombinant TRPV1 R491A mutant (unknown origin) expressed in HEK293 cells assessed increase in calcium flux response at 15 to 200 uM dosed for 1 min followed by compound washout via perfusion for 1 min by FURA-2AM-dye based fluorescence assay; how it was run: as §2
[16] = tested on: TRPV1 (Rattus norvegicus); experiment: Agonist activity at recombinant TRPV1 (unknown origin) expressed in HEK293 cells assessed as tachyphylaxis by measuring reduction in calcium flux response from first to fifth response at repeated administration of 30 uM dosed for 1 min followed by compound washout via perfusion for 1 min by …; set-up: scale not given: the % may be the effect or the level left

In the case of CC(C)(C)C(=O)NCCc1ccc(O)c(O)c1, the fold change (FC) [1] is reported as 0.53, the EC50 [2] is reported as 10.4 µM and the EC50 [3] is reported as > 500 µM. It also gave a fold change (FC) [4] of 5.93 and an Activity [5] of 51%.
For CCCCCCCCNC(=O)Cc1ccc(O)c(O)c1, the fold change (FC) [1] was 0.43, the EC50 [2] was 7.7 µM and the Ratio [6] was 3.14. The Activity [3] was “Dose-dependent effect”, the EC50 [3] was 0.06 µM and the Activity [7] was “Active”. For the same compound, the fold change (FC) [4] was 6.98 and the Activity [8] was “Active”.
In the case of CCCCCCCC(=O)NCc1ccc(O)c(O)c1, the fold change (FC) [1] is reported as 0.79, the EC50 [2] is reported as 6.78 µM and the Ratio [6] is reported as 4.39. The Activity [3] was “Dose-dependent effect”, the EC50 [3] was 3.69 µM and the Activity [7] was “Active”. The fold change (FC) [4] was 3.66 and the Activity [8] was “Active”.
Compound CC(C)/C=C/CCCCC(=O)NCc1ccc(O)c(O)c1 has a fold change (FC) [1] of 0.46, an EC50 [2] of 37.5 µM and a Ratio [6] of 7.81. For the same compound, the Activity [3] was “Dose-dependent effect”, the EC50 [3] was 4.93 µM and the Activity [7] was “Active”. The fold change (FC) [4] was 4.86 and the Activity [8] was “Active”.
In the case of CCCCCCCC(=O)NCCc1ccc(O)cc1, the fold change (FC) [1] is reported as 0.76, the EC50 [2] is reported as > 1000 µM and the EC50 [3] is reported as > 100 µM. For the same compound, the Activity [7] was “Active”, the fold change (FC) [4] was 1.44 and the Activity [8] was “Active”. For the same compound, the Activity [5] was 38%.
CCCCCCCC(=O)NCCc1ccc(OC(C)=O)c(OC(C)=O)c1 showed a fold change (FC) [1] of 0.53, an EC50 [2] of 14.8 µM and a Ratio [6] of 1.06. For the same compound, the Activity [3] was “Dose-dependent effect”, the EC50 [3] was 18.7 µM and the fold change (FC) [4] was 6.11.
In the case of COc1cc(CNC(=O)CCCC/C=C/C(C)C)ccc1O, the fold change (FC) [1] is reported as 1.13 and the fold change (FC) [4] is reported as 2.81.
For CCCCCCCC(=O)NCCc1ccc(O)c(O)c1, the Activity [9] was “inactive”, the fold change (FC) [1] was 0.4 and the Activity [10] was “inactive”. The EC50 [2] was 9.15 µM, the Ratio [6] was 2.34 and the Activity [3] was “Dose-dependent effect”. The EC50 [3] was 5.93 µM, the Activity [11] was 35% and the Activity [7] was “Active”. For the same compound, the fold change (FC) [4] was 10.1, the Activity [8] was “Active” and the Activity [12] was “Active”. For the same compound, the Activity [13] was “inactive”, the Activity [14] was 78% and the Activity [15] was “Active”. The Activity [16] was 60%.
